Screening data deposited in PubChem by The Scripps Research Institute Molecular Screening Center.
Shown are actives, neighbours in structure and some others; about 3.1% of the full set was active somewhere.
CHO parental Ca: ATP-evoked calcium signal inhibitors, parental CHO, primary screen, counter-screen for OX1R antagonist project, cell-based, fluorescence, Fluo-8 calcium dye. parental CHO-K1, ATP-induced calcium, Fluo-8 fluorescence. inhibition, % at 5.6 µM. 330,000 compounds, 0.63% hits;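 active = inhibition above that plate's mean sample inhibition plus 3 SD, cut at about 26% in these data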
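Assay system: untransfected parental CHO cell line. Also added: ATP agonist challenge. Dosing: one dose, 5.6 µM nominal. Measured by: Fluo-8 fluorescence. Read-out: % inhibition. Benchmarks: ATP wells versus no-ATP DMSO wells. Repeats: no replicates.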
OX1R antag-1: antagonists of human orexin 1 receptor (OX1R). OX1R-expressing cells, FRET antagonist read-out. inhibition, % at 6.6 µM. 330,000 compounds, 1.8% hits; in the data active = inhibition mostly above about 38%, no sharp cut-off; inactive = mostly below about 40%
Target sequence (O43613 whole entry, looked up): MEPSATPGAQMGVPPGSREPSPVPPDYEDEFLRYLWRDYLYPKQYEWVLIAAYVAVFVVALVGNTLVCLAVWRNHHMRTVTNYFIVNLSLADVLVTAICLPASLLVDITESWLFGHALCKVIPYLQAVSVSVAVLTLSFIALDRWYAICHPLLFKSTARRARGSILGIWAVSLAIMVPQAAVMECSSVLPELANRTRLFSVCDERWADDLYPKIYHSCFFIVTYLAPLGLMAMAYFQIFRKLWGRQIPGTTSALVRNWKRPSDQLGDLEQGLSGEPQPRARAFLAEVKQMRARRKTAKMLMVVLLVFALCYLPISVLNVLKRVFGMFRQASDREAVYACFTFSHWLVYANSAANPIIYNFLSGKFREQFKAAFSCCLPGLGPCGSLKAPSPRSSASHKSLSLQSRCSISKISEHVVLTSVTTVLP
GalR3 antag: GalR3 antagonists in HEK293 cells, primary screen, cell-based, fluorescence readout | Galanin receptor type 3 (Homo sapiens), O60755 | HEK293 GalR3-CNG cAMP membrane potential fluorescence; galR3 body fused to GalR1 C-terminus | inhibition, % at 3 µM | 360,000 compounds, 0.44% hits | AID 651719, 2012;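 active = inhibition above the screen-wide average plus 3 SD, cut at about 13% in these data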;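 also: forskolin and galanin both at EC90 stimulate the cells; cAMP rise reported by CNG channel membrane potential dye signal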
GPR7 antagonist: GPR7 receptor antagonists, primary screen, cell-based, fluorescence, single concentration; GPR7-expressing cells, fluorescence antagonist assay; inhibition, % at 4.4 µM; 290,000 compounds, 1.1% hits; in the data active = inhibition above about 16%, passing the limit was not always enough;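 also: cells stimulated with the agonist NPW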
OX1R antag-2: OX1R (HCRTR1) antagonists, primary screen, fluorescence, CHO/OX1R cells, Fluo-8 calcium, orexin A | Orexin/Hypocretin receptor type 1 (Homo sapiens), O43613 | Fluo-8 calcium fluorescence | inhibition, % at 5 µM | 330,000 compounds, 0.43% hits | AID 434989, 2010;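 active = inhibition above its plate's threshold, mean inhibition of all tested compounds on the plate plus 3 SD, cut at about 37% in these data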
Numbers stand for hits; n = inactive; x = not tested or not shown; + = active, no number.

SMILES	CHO parental Ca	OX1R antag-1	GalR3 antag	GPR7 antagonist	OX1R antag-2
CN1CCN(c2ccc([N+](=O)[O-])c(Sc3nncn3C)c2)CC1	n	n	n	n	n
Cc1cc(Br)c(NC(=O)CN2CC=C(c3ccccc3)CC2)c(Br)c1	n	n	n	n	n
CCOc1ccc(-n2c(O)c(N=Nc3ccc([N+](=O)[O-])cc3)c(=O)[nH]c2=O)cc1	n	76	n	n	n
CC12CCC(O)CC1CCC1C2CCC2(C)C(C3=CC(=O)OC3)C(O)CC12O (stereo not given)	x	x	n	x	x
O=c1[nH]c(O)c(N=Nc2ccc(SC(F)F)cc2)c(=O)[nH]1	n	42	n	n	n
CC(C)OP(=O)(Oc1ccc(C(O)C(Cl)(Cl)Cl)cc1)OC(C)C (stereo not given)	n	59	n	n	n
CC(C)S(=O)(=O)N1Cc2ccc(Br)cc2-n2nncc2C1	x	x	n	x	x
O=C(O)CC1OCC=C2CN3CCC45C6=CC(=O)C(=O)C([N+](=O)[O-])=C6NC4C1C2CC35 (stereo not given)	n	38	x	n	n
Cc1c(N=Nc2c(O)n(-c3ccc(Br)cc3)c(=O)[nH]c2=O)c(=O)n(-c2ccccc2)n1C	n	66	n	n	n
CC1(C)CC2CCC(O)C2C(CCO)N1 (stereo not given)	x	x	n	x	x
C[C@@H]1O[C@@H](O[C@H]2C[C@@H](O)[C@]3(CO)[C@@H]4C(CC[C@]3(O)C2)[C@@]2(O)CC[C@H](C3COC(=O)C3)[C@@]2(C)C[C@H]4O)[C@H](O)[C@H](O)[C@H]1O (stereo not given in full)	n	n	16	x	n
O=[N+]([O-])c1ccc(Cl)c([N+](=O)[O-])c1	n	48	x	x	n
C[C@H]1CC[C@@H]2[C@@H](C)[C@H]3[C@H](C[C@H]4[C@@H]5CC=C6C[C@@H](O[C@@H]7O[C@H](CO)[C@H](O)[C@H](O[C@@H]8O[C@H](CO)[C@@H](O)[C@H](O)[C@H]8O)[C@H]7O[C@@H]7O[C@@H](C)[C@H](O)[C@@H](O)[C@H]7O)CC[C@]6(C)[C@H]5CC[C@]34C)N2C1	n	n	n	n	n
C=C[C@@]12CN(C)[C@H]3[C@H]1[C@@]1(C(=O)Nc4ccccc41)C1CC2[C@@H]3CO1	n	n	x	x	n
CCC(CO)NC(=O)C1C=C2c3cccc4[nH]cc(c34)CC2N(C)C1 (stereo not given)	n	n	x	n	n
CNc1ccc2oc(C[C@H]3O[C@@]4(CC[C@H]3C)O[C@H]([C@H](C)C(=O)c3ccc[nH]3)[C@H](C)C[C@H]4C)nc2c1C(=O)O	59	n	n	x	67
C[C@]12CC[C@H](O)C[C@H]1CC[C@@H]1[C@@H]2CC[C@]2(C)[C@@H](C3=CC(=O)OC3)CC[C@]12O	n	n	26	x	n
CN1CCN(c2ccc([N+](=O)[O-])c(N/N=C3\CN4CCC3CC4)c2)CC1	n	56	n	n	n
Cc1cc([N+](=O)[O-])c(Cl)cc1NC(=O)C(C)C	n	n	n	n	n
COc1cccc(NC2=NCCS2)c1	x	x	n	x	x
CC1CCCCC1NC1CCN(C)CC1 (stereo not given)	n	n	n	n	n
C/C=C1\NC(=O)[C@@H](NC(=O)[C@H](CCc2ccc(O)cc2)NC(=O)[C@H](C)NC(=O)[C@H](O)CO)[C@@H](C)OC(=O)[C@H](C(C)C)NC(=O)[C@H](Cc2ccc(O)cc2)N(C)C(=O)[C@H](Cc2ccccc2)N2C(=O)C(CC[C@H]2O)NC1=O (stereo not given in full)	n	n	n	x	n
COC(=O)C(O)(c1ccc(N(C)C(=O)c2cccs2)cc1)C(F)(F)F (stereo not given)	n	n	n	n	n
CCOC(=O)[C@]12Cc3ccc(C)cc3[C@H]1N(C1CCCCC1)C(=O)c1ccccc12	x	x	n	x	x
O=C(CSC1c2ccccc2-c2ccccc21)N/N=C/c1ccccc1C(=O)O	n	54	n	n	n
SMILES	CHO parental Ca	OX1R antag-1	GalR3 antag	GPR7 antagonist	OX1R antag-2
O=c1c2ccccc2[se]n1-c1ccccc1	47	n	n	n	n
CCNc1cc(N2CCN(C)CC2)ccc1[N+](=O)[O-]	n	51	n	n	n
Cc1cc(OCC(=O)N[C@H](C(=O)O)c2ccccc2)c2c3c(c(=O)oc2c1)CCC3	n	n	n	n	n
CN1/C(=C\C=C2C(=O)NC(=O)NC2=O)C(C)(C)c2ccccc21	41	112	n	n	n
CCN(CC)S(=O)(=O)c1cc(NC(=O)C(C)N2CC=C(c3ccccc3)CC2)ccc1C (stereo not given)	43	n	n	n	n
CC1(C)CCCN1CCC(C(N)=O)(c1ccccc1)c1ccccc1	x	x	n	x	x
CN1C(=O)C(c2ccc([N+](=O)[O-])cc2[N+](=O)[O-])C(=O)N(C)C1=O	n	44	n	n	n
COC1C(O)C(C)OC(OC2CCC3(C)C(CCC4C3C(O)CC3(C)C(C5=CC(=O)OC5)CCC43O)C2)C1O (stereo not given)	x	x	28	x	x
CCN1CCN(c2ccc([N+](=O)[O-])cc2C=C2C(=O)NC(=O)NC2=O)CC1	n	n	n	n	n
CC1CCN(S(=O)(=O)c2ccc(NN=C(C#N)C#N)cc2)CC1	n	101	x	n	n
CCOC(=O)[C@]12Cc3cc(Cl)ccc3[C@H]1N(C)C(=O)c1cc(OC)ccc12	x	x	n	x	x
CC12CCC(O)CC1CCC1C2CCC2(C)C(C3=CC(=O)OC3)CCC12O (stereo not given)	x	x	30	x	x
CN(C)c1ccc(/C=C/[N+](=O)[O-])cc1	n	58	n	19	n
O=[N+]([O-])c1ccc(N(CCO)CCO)c2c1no[n+]2[O-]	x	x	n	x	x
CN1/C(=C\C=Nc2ccccc2)C(C)(C)c2ccccc21	n	n	n	n	n
CN1CCN(c2c(F)cc([N+](=O)[O-])c(N)c2Br)CC1	n	52	n	n	n
CN(C)CCSCc1nnc2n1-c1ccc(Cl)cc1C(c1ccccc1Cl)=NC2	n	n	n	x	n
CC(=O)N1CCN(c2ccc([N+](=O)[O-])cc2C=C2C(=O)NC(=O)NC2=O)CC1	n	64	n	n	n
Cc1ccc(C[n+]2c(-c3ccc(C)cc3)cc(-c3ccc(C)cc3)cc2-c2ccc(C)cc2)cc1	98	n	x	x	96
CNCC(O)c1cccc(OC(=O)c2ccccc2C)c1 (stereo not given)	n	n	n	24	n
CCN(CC)S(=O)(=O)c1ccc(C)c(NCC(=O)Nc2ccc(C#N)c(Cl)c2)c1	56	n	n	n	n
NC(=O)c1ccc(N=Nc2c(O)[nH]c(=O)[nH]c2=O)cc1	n	n	x	n	n
O=C(N/N=C\C1C(=O)NC(=S)N(c2ccccc2)C1=O)c1ccc(O)cc1 (stereo not given)	n	46	n	n	n
CCN(CC)C(=O)c1ccc(NC(=O)c2ccc(-n3cncn3)c([N+](=O)[O-])c2)cc1	n	64	n	x	n
O=C(NC(=O)c1c(F)cccc1F)Nc1cc(Cl)c(F)c(Cl)c1F	n	n	n	+	n
